The target of assay [1] is T1, UGT1A9 (Homo sapiens, UniProt O60656).
T1 sequence (O60656 26-530): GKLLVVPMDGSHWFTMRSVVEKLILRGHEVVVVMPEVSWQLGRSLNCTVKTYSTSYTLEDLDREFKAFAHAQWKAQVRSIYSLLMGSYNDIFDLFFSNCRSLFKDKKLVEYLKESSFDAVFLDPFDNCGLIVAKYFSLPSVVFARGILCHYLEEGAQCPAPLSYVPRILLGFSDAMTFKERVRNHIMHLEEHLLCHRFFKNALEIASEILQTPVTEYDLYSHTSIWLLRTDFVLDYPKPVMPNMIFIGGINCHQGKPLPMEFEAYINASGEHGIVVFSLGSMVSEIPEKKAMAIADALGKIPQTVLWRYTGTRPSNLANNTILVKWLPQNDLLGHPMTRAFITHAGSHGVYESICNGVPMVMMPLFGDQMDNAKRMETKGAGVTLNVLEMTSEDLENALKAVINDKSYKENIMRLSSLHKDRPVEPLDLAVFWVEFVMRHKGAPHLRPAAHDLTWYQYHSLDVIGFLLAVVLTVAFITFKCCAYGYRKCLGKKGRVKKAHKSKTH
Type of assay: in vitro ADME. The note with it: propofol 500 μM; individual HLM n = 9; Pearson; P = 0.016. The procedure, abridged: (§1)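 UDPGA-supplemented individual human liver microsomes (n = 9) in 100 μl Tris-HCl 50 mM pH 7.4 with alamethicin 22 μg/ml, D-saccharic-1,4-lactone 4.4 mM and UDPGA 3.5 mM. Incubated 37 °C for 60 min, stopped with ice-cold acetonitrile, centrifuged, supernatant analysed by UHPLC. Test compound glucuronidation rates correlated with probe glucuronidation across donors by Pearson analysis.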

Assay [2] addresses T2, UGT1A1 (Homo sapiens, UniProt P22309).
T2 sequence (P22309 26-533): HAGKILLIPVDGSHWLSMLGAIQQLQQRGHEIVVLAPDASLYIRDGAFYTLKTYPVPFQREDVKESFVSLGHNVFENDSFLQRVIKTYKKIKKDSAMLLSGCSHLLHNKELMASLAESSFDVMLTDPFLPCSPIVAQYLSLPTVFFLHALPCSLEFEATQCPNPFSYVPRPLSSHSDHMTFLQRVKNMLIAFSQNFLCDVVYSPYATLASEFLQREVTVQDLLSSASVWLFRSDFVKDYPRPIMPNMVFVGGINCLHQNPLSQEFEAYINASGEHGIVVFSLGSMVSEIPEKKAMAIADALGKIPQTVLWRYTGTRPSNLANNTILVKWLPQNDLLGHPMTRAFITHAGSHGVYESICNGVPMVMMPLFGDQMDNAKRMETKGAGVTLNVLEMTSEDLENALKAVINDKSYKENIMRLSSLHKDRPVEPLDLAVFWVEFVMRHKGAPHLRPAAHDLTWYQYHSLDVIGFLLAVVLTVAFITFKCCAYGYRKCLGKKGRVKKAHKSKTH
It counts as in vitro ADME. The note with it: β-estradiol 50 μM; individual HLM n = 9; Pearson; P = 0.014. Summed up: as §1

Assay [3] deals with opioid receptor. The note with it: cited from earlier work.

The structures appear in SMILES notation.

Data on two compounds can be found in PMC8861878 (The Journal of pharmacy and pharmacology, 2020).

Take `CC(C)=CCc1c(O[C@@H]2O[C@H](C(=O)O)[C@@H](O)[C@H](O)[C@H]2O)ccc2c1O[C@H](c1ccc(O)cc1)CC2=O` [G1, isobavachin-7-O-glucuronide]: the values for the correlation factor r in assay [1] and in assay [2] were 0.767 and 0.774, respectively.

On to `CN1CC[C@]23c4c5ccc(O)c4O[C@H]2[C@@H](O[C@@H]2O[C@H](C(=O)O)[C@@H](O)[C@H](O)[C@H]2O)C=C[C@H]3[C@H]1C5` [M6G, morphine-6-glucuronide], for which, in assay [3], the “affinity with opioid receptor relative to morphine” value is on record as 100 times.
